# According to ChEMBL document CHEMBL3600357 (J Med Chem, 2015):
# Calls of active or inactive are those of the source. The rule behind the calls is not given here.
# Columns and labels:
# Rattus norvegicus [1] = assay: Toxicity in human SJSA1 cells xenografted rat assessed as change in body weight at 30 mg/kg, po qd (reference value: 1.9 to 6.8%); format: organism-based, SJSA-1; details: in vivo
# Rattus norvegicus [2] = assay: Toxicity in human SJSA1 cells xenografted rat assessed as mouse survival at 70 mg/kg, po dosed 3 times per week; format: organism-based, SJSA-1; details: in vivo
# Method in brief: (§1)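 Tolerability was monitored in SJSA-1 tumour-bearing rats during the daily and 3qw (Monday, Wednesday, Friday) treatment schedules. Histopathology was done on all 3qw doses and on the 30 mg/kg daily group.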
# Canis familiaris = assay: Oral bioavailability in beagle dog at 0.3 mg/kg; format: ADME, organism-based, Canis lupus familiaris; details: in vivo
# Rattus norvegicus [3] = assay: Toxicity in human SJSA1 cells xenografted dosed rat assessed as induction of histopathological changes dosed orally on daily basis under q24h regime; format: organism-based, SJSA-1; details: in vivo, po
# Method in brief: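 Rats bearing MDM2-amplified SJSA-1 human tumours, treated daily. Tolerability was monitored during treatment. Histopathology for compound-related findings was performed at the 30 mg/kg daily dose.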
# Rattus norvegicus [4] = assay: Volume of distribution at steady state in Sprague-Dawley rat at 1 mg/kg, iv; format: ADME, organism-based; details: in vivo
# Rattus norvegicus [5] = assay: Toxicity in human SJSA1 cells xenografted rat assessed as change in body weight at 10 mg/kg, po qd (reference value: 1.9 to 6.8%); format: organism-based, SJSA-1; details: in vivo
# [6] = biological target: E3 ubiquitin-protein ligase Mdm2 (Canis lupus familiaris, UniProt P56950); assay: Inhibition of dog MDM2 by TR-FRET assay
# Chain of E3 ubiquitin-protein ligase Mdm2 (P56950 whole entry): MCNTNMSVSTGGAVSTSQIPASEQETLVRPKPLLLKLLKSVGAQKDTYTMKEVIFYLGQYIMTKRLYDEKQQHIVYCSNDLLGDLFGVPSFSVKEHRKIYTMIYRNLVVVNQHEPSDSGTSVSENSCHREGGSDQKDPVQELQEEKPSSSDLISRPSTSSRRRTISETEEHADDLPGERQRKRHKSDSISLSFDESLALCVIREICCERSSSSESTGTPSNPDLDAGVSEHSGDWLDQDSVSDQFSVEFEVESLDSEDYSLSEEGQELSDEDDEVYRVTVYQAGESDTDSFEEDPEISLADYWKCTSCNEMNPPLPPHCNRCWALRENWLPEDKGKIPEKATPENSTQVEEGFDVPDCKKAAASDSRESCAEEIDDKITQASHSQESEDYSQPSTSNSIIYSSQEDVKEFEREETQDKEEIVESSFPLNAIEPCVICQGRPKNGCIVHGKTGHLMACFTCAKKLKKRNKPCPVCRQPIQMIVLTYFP
# [7] = Terminal half life in OF1 mouse at 1 mg/kg, iv; format: ADME, organism-based; details: in vivo, read-out: beta t1/2 (converted)
# Rattus norvegicus [8] = assay: Toxicity in human SJSA1 cells xenografted rat assessed as mouse survival at 30 mg/kg, po dosed 3 times per week; format: organism-based, SJSA-1; details: in vivo; method in brief: as §1
# [9] = Tmax in cynomolgus monkey at 0.3 mg/kg, po; format: ADME, organism-based, Macaca fascicularis; details: in vivo
# Rattus norvegicus [10] = assay: Toxicity in human SJSA1 cells xenografted rat assessed as mouse survival at 5 mg/kg, po qd; format: organism-based, SJSA-1; details: in vivo; method in brief: as §1
# [11] = AUC (0 to 24 hrs) in human SJSA1 cells xenografted rat assessed as mouse survival at 10 mg/kg, po qd; format: ADME, organism-based, SJSA-1; parameters: time < 24 hr, dose 10 mg/kg, route oral; details: in vivo
# Method in brief: (§2)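 Rats bearing MDM2-amplified human SJSA-1 tumors, dosed orally either daily or 3qw (Monday, Wednesday, Friday). Plasma exposure reported as AUC0-24, plus AUC0-48 for the 3qw schedule.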
# [12] = Volume of distribution at steady state in cynomolgus monkey at 0.1 mg/kg, iv; format: ADME, organism-based, Macaca fascicularis; details: in vivo, read-out: Vdss
# [13] = Intrinsic clearance in monkey liver microsomes; format: ADME, Macaca mulatta; details: rhesus monkey, read-out: CLH
# [14] = Intrinsic clearance in human liver microsomes; format: ADME; details: read-out: CLH
# [15] = biological target: Induced myeloid leukemia cell differentiation protein Mcl-1 (Homo sapiens, UniProt Q07820); assay: Inhibition of Mcl1 (unknown origin) assessed as inhibition of Mcl1-Noxa interaction by TR-FRET assay
# Chain of Induced myeloid leukemia cell differentiation protein Mcl-1 (Q07820 whole entry): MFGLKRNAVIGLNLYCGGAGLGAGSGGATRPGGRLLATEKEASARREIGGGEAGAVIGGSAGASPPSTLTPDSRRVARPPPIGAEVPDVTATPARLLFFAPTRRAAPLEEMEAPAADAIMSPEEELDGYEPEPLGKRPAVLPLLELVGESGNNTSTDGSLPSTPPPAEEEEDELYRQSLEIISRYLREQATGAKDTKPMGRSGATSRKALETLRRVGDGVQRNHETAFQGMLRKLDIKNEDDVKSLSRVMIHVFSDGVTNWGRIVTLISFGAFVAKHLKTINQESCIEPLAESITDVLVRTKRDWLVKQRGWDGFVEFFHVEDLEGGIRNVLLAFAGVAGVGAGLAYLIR
# Rattus norvegicus [16] = organism: Rattus norvegicus; assay: Toxicity in male rat assessed as changes in adrenal gland parameters; format: organism-based; details: in vivo
# Mus musculus = assay: Oral bioavailability in OF1 mouse at 3 mg/kg; format: ADME, organism-based; details: in vivo
# [17] = Volume of distribution at steady state in beagle dog at 0.1 mg/kg, iv; format: ADME, organism-based, Canis lupus familiaris; details: in vivo, read-out: Vdss
# [18] = Protein binding in beagle dog plasma by equilibrium dialysis method; format: ADME, cell-free, Canis lupus familiaris; details: read-out: PPB
# [19] = biological target: E3 ubiquitin-protein ligase XIAP (Homo sapiens, UniProt P98170); assay: Inhibition of XIAP (unknown origin) assessed as inhibition of XIAP-BIR3 interaction by TR-FRET assay
# Chain of E3 ubiquitin-protein ligase XIAP (P98170 whole entry): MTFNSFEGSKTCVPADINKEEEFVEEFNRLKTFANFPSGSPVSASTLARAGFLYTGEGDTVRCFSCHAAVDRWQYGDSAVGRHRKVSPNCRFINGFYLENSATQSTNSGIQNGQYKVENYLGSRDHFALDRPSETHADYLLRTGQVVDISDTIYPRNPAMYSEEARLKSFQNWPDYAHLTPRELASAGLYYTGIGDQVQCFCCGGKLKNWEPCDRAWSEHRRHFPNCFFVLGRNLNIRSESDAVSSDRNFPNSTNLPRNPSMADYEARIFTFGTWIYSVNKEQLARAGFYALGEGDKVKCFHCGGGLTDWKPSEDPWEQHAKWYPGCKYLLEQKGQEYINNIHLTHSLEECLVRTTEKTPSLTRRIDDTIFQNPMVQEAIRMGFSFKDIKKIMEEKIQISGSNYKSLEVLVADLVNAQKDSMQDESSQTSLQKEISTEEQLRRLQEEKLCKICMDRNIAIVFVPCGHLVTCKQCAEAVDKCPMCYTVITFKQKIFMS
# Rattus norvegicus [20] = organism: Rattus norvegicus; assay: Toxicity in rat assessed as changes in testes parameters; format: organism-based, Testis; details: in vivo
# Rattus norvegicus [21] = assay: In-vivo inhibition of MDM2/p53 interaction in human SJSA1 cells xenografted rat assessed as increase in PUMA mRNA level at 30 mg/kg, po measured within 72 hrs post dose by qRT-PCR method; format: functional, organism-based; details: SJSA-1
# Method in brief: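 SJSA-1 (MDM2-amplified) tumour-bearing rats were dosed at 30 mg/kg. Tumour samples were collected over time, and p21, MDM2 and PUMA mRNA were measured as p53 pharmacodynamic markers, alongside compound levels.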
# Rattus norvegicus [22] = assay: Oral bioavailability in Sprague-Dawley rat at 3 mg/kg; format: ADME, organism-based; details: in vivo
# Method in brief: (§3)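 Sprague-Dawley rats. IV dose given as a solution in NMP:PEG200 (10:90); 3 mg/kg PO given as a suspension in CMC:water:Tween (0.5:99:0.5). AUC and Cmax dose-normalized to 1 mg/kg. Mean ± SD from four rats.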
# SJSA-1 [23] = assay: Antitumor activity against human SJSA1 cells xenografted in rat assessed as reduction tumor growth dosed orally on daily basis under q24h regime; format: functional, organism-based
# Method in brief: (§4)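 SJSA-1 tumour-bearing rats were treated either daily or 3qw (Monday, Wednesday and Friday) across a range of doses, and tumour growth was followed over the treatment course. Plasma AUC0-24 was also determined, along with AUC0-48 for the 3qw schedule.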
# SJSA-1 [24] = assay: Antitumor activity against human SJSA1 cells xenografted in rat assessed as reduction tumor growth dosed orally three times per week; format: functional, organism-based; method in brief: as §4
# Rattus norvegicus [25] = assay: Terminal half life in Sprague-Dawley rat at 1 mg/kg, iv; format: ADME, organism-based; details: in vivo; method in brief: as §3
# Rattus norvegicus [26] = assay: Toxicity in human SJSA1 cells xenografted rat assessed as change in body weight at 20 mg/kg, po qd (reference value: 1.9 to 6.8%); format: organism-based, SJSA-1; details: in vivo
# SJSA-1 [27] = assay: Inhibition of cell proliferation of human SJSA1 cells
# [28] = AUC (0 to 24 hrs) in human SJSA1 cells xenografted rat assessed as mouse survival at 20 mg/kg, po qd; format: ADME, organism-based, SJSA-1; parameters: time < 24 hr, dose 20 mg/kg, route oral; details: in vivo; method in brief: as §2
compound,measurement,setting,value
COc1cc2c(cc1OC(C)C)[C@H](c1ccc(Cl)cc1)N(c1ccc(N(C)C[C@H]3CC[C@H](N4CCN(C)C(=O)C4)CC3)cc1)C(=O)C2 [CGM-097],Activity,Rattus norvegicus [1],4.5%
same,Activity,Rattus norvegicus [2],Non-toxic
same,F,Canis familiaris,74%
same,Activity,Rattus norvegicus [3],Non-toxic
same,Vdss,Rattus norvegicus [4],6.4 L/kg
same,Activity,Rattus norvegicus [5],1.8%
same,Ki,[6],20.5 nM
same,half-life,[7],6.4 h
same,Activity,Rattus norvegicus [8],Non-toxic
same,Tmax,[9],1.3 h
same,Activity,Rattus norvegicus [10],Non-toxic
same,AUC at 24 h,[11],61 µM·h
same,Vd,[12],2 L/kg
same,microsomal CLint,[13],26.6 µL/min/mg
same,microsomal CLint,[14],52.3 µL/min/mg
same,IC50,[15],> 50000 nM
same,Activity,Rattus norvegicus [16],Toxic
same,F,Mus musculus,71%
same,Vd,[17],4.2 L/kg
same,fraction unbound,[18],< 0.01
same,IC50,[19],> 50000 nM
same,Activity,Rattus norvegicus [20],Toxic
same,inhibition,Rattus norvegicus [21],Active
same,F,Rattus norvegicus [22],81%
same,growth inhibition (GI),SJSA-1 [23],Dose-dependent effect
same,growth inhibition (GI),SJSA-1 [24],Dose-dependent effect
same,beta t1/2,Rattus norvegicus [25],12.1 h
same,Activity,Rattus norvegicus [26],3.4%
same,GI50,SJSA-1 [27],350 nM
same,AUC at 24 h,[28],163 µM·h
